From ChEMBL document CHEMBL5500359, “Identification of a new bisindolinone arresting IGROV1 cells proliferation” (Eur J Med Chem, 2024)

Key:
Ovarian cancer cell line [1] = test: Cytotoxicity against human Ovarian cancer cells incubated for 48 hrs by SRB assay; format: functional
Outline: (§1)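 NCI-60 five-concentration screen: lines seeded 5×10^3–4×10^4 cells/well depending on line; compound diluted in fresh medium at scalar concentrations 0–100 or 0–1000 μM; 48 h exposure, in situ fixation, sulforhodamine B protein staining, optical density read; GI50, TGI and LC50 per NCI procedures; panel mean = mean graph midpoint.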

Colon carcinoma cell [2] = test: Cytostatic activity against human Colon carcinoma cells incubated for 48 hrs by SRB assay; format: functional; outline: as §1
Breast cancer cell line [3] = test: Cytostatic activity against human Breast cancer cells incubated for 48 hrs by SRB assay; format: functional; outline: as §1
Renal cancer cell line [4] = test: Cytostatic activity against human Renal cancer cells incubated for 48 hrs by SRB assay; format: functional; outline: as §1
Renal cancer cell line [5] = test: Cell growth inhibition of human Renal cancer cells incubated for 48 hrs by SRB assay; format: functional; outline: as §1
Colon carcinoma cell [6] = test: Cytotoxicity against human Colon carcinoma cells incubated for 48 hrs by SRB assay; format: functional; outline: as §1
Breast cancer cell line [7] = test: Cell growth inhibition of human Breast cancer cells incubated for 48 hrs by SRB assay; format: functional; settings: read-out: LC50 (the source's name)
Outline: (§2)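 NCI DTP five-concentration screen. Cells were seeded at 5 × 10³–4 × 10⁴ cells/well, depending on the line. Compounds were diluted in fresh medium and added at scalar concentrations over 0–1000 µM or 0–100 µM. After 48 h the cells were fixed in situ, stained with sulforhodamine B, and optical density was read. GI50, TGI and LC50 were derived by NCI procedures, and the panel mean is the mean graph midpoint.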

NSCLC = test: Cell growth inhibition of human NSCLC cells incubated for 48 hrs by SRB assay; format: functional; outline: as §1
[8] = tested on: Panel NCI-60 (60 carcinoma cell lines); test: Cell growth inhibition of human Panel NCI-60 (60 carcinoma cell lines) incubated for 48 hrs by SRB assay; format: functional; outline: as §1
CNS carcinoma cell [9] = test: Cytostatic activity against human CNS carcinoma cells incubated for 48 hrs by SRB assay; format: functional; outline: as §1
Breast cancer cell line [10] = test: Cytotoxicity against human Breast cancer cells incubated for 48 hrs by SRB assay; format: functional; outline: as §1
[11] = Cytostatic activity against human Leukemia cancer cells incubated for 48 hrs by SRB assay; format: functional, Leukemia cell; outline: as §1
[12] = Cytotoxicity against human Leukemia cancer cells incubated for 48 hrs by SRB assay; format: functional; settings: Leukemia cell, read-out: LC50 (the source's name); outline: as §2
Melanoma cell line [13] = test: […] against human Melanoma cells incubated for 48 hrs by SRB assay; format: functional; settings: read-out: LC50 (the source's name); outline: as §2
CNS carcinoma cell [14] = test: Cell growth inhibition of human CNS carcinoma cells incubated for 48 hrs by SRB assay; format: functional; outline: as §1
[15] = tested on: Panel NCI-60 (60 carcinoma cell lines); test: Cytostatic activity against human Panel NCI-60 (60 carcinoma cell lines) incubated for 48 hrs by SRB assay; format: functional; outline: as §1
Melanoma cell line [16] = test: Cell growth inhibition of human Melanoma cells incubated for 48 hrs by SRB assay; format: functional; outline: as §1
Prostatic carcinoma cell = test: Cell growth inhibition of human Prostate carcinoma cells incubated for 48 hrs by SRB assay; format: functional; outline: as §1
[17] = Cell growth inhibition of human Leukemia cancer cells incubated for 48 hrs by SRB assay; format: functional; outline: as §1
Ovarian cancer cell line [18] = test: Cytostatic activity against human Ovarian cancer cells incubated for 48 hrs by SRB assay; format: functional; outline: as §1

| SMILES | GI (Ovarian cancer cell line [1]) [µM] | TGI (Colon carcinoma cell [2]) [µM] | TGI (Breast cancer cell line [3]) [µM] | GI (Renal cancer cell line [4]) [µM] | GI50 (Renal cancer cell line [5]) [µM] | GI (Colon carcinoma cell [6]) [µM] | CC50 (Breast cancer cell line [7]) [µM] | GI (NSCLC) [µM] | GI50 [8] [µM] | GI (CNS carcinoma cell [9]) [µM] | GI (Breast cancer cell line [10]) [µM] | GI [11] [µM] | CC50 [12] [µM] | CC50 (Melanoma cell line [13]) [µM] | GI50 (CNS carcinoma cell [14]) [µM] | GI [15] [µM] | GI (Melanoma cell line [16]) [µM] | GI (Prostatic carcinoma cell) [µM] | GI50 [17] [µM] | TGI (Ovarian cancer cell line [18]) [µM] |
| --- | --- | --- | --- | --- | --- | --- | --- | --- | --- | --- | --- | --- | --- | --- | --- | --- | --- | --- | --- | --- |
| COc1cc2c(c(OC)c1OC)C(=Cc1cc(C(C)(C)C)cc(/C=C3\C(=O)Nc4cc(OC)c(OC)c(OC)c43)c1O)C(=O)N2 | 25.12 | 3.89 | 4.9 | 4.9 | 2.19 | 8.13 | 1.86 | 1.95 | 1.95 | 3.31 | 50.12 | 6.03 | 60.3 | 3.63 | 1.62 | 4.37 | 1.82 | 1.91 | 2.19 | 5.13 |
| COc1cc2c(/C=C3/C(=O)N(C)c4cc5c(cc43)/C(=C\c3c(Cl)[nH]c4cc(C)c(OC)cc34)C(=O)N5C)c(Cl)[nH]c2cc1C | 45.71 | 4.17 | 10 | 7.24 | 1.95 | 9.77 | 24.6 | 2.19 | 2.04 | 7.76 | 33.11 | 5.37 | 42.7 | 6.46 | 1.82 | 7.59 | 2.34 | 1.82 | 1.2 | 10.7 |
